Results: ChEMBL document CHEMBL1124389, “Spermexatin and spermexatol: new synthetic spermidine-based siderophore analogues” (1989)

Tests used:
Type in all cases: functional
Escherichia coli [1] = assay: Compound (50 mM) was tested for the ability to stimulate growth of Escherichia coli UT 2300 at 18 h
Procedure, shortened: (§1)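 Disk-diffusion growth-promotion assay on E. coli RW 193 (FepA+) or its FepA− derivative UT2300. Cells were seeded at 10⁴/mL into Luria agar containing the iron chelator EDDA. Siderophores were dissolved in ethanol at 50, 10, 1 or 0.2 mM, spotted onto sterile disks, and the ethanol was evaporated. Plates were incubated 18 h at 37 °C and scored for growth around the disks. A 10 mM FeCl₃ disk served as positive control.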

Escherichia coli [2] = assay: Compound (0.2 mM) was tested for the ability to stimulate growth of Escherichia coli UT 2300 at 18 h; procedure, shortened: as §1
Vibrio cholerae [3] = assay: Compound (50 mM) was tested for the ability to stimulate growth of Vibrio cholera Lou 15 at 18 h
Vibrio cholerae [4] = assay: Compound (1 mM) was tested for the ability to stimulate growth of Vibrio cholera Lou 15 at 18 h
Vibrio cholerae [5] = assay: Compound (0.2 mM) was tested for the ability to stimulate growth of Vibrio cholera Lou 15 at 18 h
Vibrio cholerae [6] = assay: Compound (1 mM) was tested for the ability to stimulate growth of Vibrio cholera 1510 at 18 h
Escherichia coli [7] = assay: Compound (10 mM) was tested for the ability to stimulate growth of Escherichia coli RW 193 at 18 h; procedure, shortened: as §1
Escherichia coli [8] = assay: Compound (50 mM) was tested for the ability to stimulate growth of Escherichia coli RW 193 at 18 h; procedure, shortened: as §1
Escherichia coli [9] = assay: Compound (0.2 mM) was tested for the ability to stimulate growth of Escherichia coli RW 193 at 18 h; procedure, shortened: as §1
Vibrio cholerae [10] = assay: Compound (0.2 mM) was tested for the ability to stimulate growth of Vibrio cholera 1510 at 18 h
Vibrio cholerae [11] = assay: Compound (10 mM) was tested for the ability to stimulate growth of Vibrio cholera Lou 15 at 18 h
Escherichia coli [12] = assay: Compound (1 mM) was tested for the ability to stimulate growth of Escherichia coli RW 193 at 18 h; procedure, shortened: as §1
Escherichia coli [13] = assay: Compound (10 mM) was tested for the ability to stimulate growth of Escherichia coli UT 2300 at 18 h; procedure, shortened: as §1
Vibrio cholerae [14] = assay: Compound (50 mM) was tested for the ability to stimulate growth of Vibrio cholera 1510 at 18 h
Vibrio cholerae [15] = assay: Compound (10 mM) was tested for the ability to stimulate growth of Vibrio cholera 1510 at 18 h
Escherichia coli [16] = assay: Compound (1 mM) was tested for the ability to stimulate growth of Escherichia coli UT 2300 at 18 h; procedure, shortened: as §1
Vibrio cholerae [17] = assay: Compound (1 mM) was tested for the ability to stimulate growth of Vibrio cholera Lou 15 at 42h
Vibrio cholerae [18] = assay: Compound (10 mM) was tested for the ability to stimulate growth of Vibrio cholera Lou 15 at 42h
Vibrio cholerae [19] = assay: Compound (0.2 mM) was tested for the ability to stimulate growth of Vibrio cholera Lou 15 at 42h

Row | Compound | Growth zone (Escherichia coli [1]) [mm] | Growth zone (Escherichia coli [2]) [mm] | Growth zone (Vibrio cholerae [3]) [mm] | Growth zone (Vibrio cholerae [4]) [mm] | Growth zone (Vibrio cholerae [5]) [mm] | Growth zone (Vibrio cholerae [6]) [mm] | Growth zone (Escherichia coli [7]) [mm] | Growth zone (Escherichia coli [8]) [mm] | Growth zone (Escherichia coli [9]) [mm] | Growth zone (Vibrio cholerae [10]) [mm] | Growth zone (Vibrio cholerae [11]) [mm] | Growth zone (Escherichia coli [12]) [mm] | Growth zone (Escherichia coli [13]) [mm] | Growth zone (Vibrio cholerae [14]) [mm] | Growth zone (Vibrio cholerae [15]) [mm] | Growth zone (Escherichia coli [16]) [mm] | Growth zone (Vibrio cholerae [17]) [mm] | Growth zone (Vibrio cholerae [18]) [mm] | Growth zone (Vibrio cholerae [19]) [mm]
1 | CN(O)C(=O)CCC(=O)NCCCCN(CCCNC(=O)CCC(=O)N(C)O)C(=O)CCC(=O)N(C)O | 12 | 0 | 19 | 17 | 16 | 0 | 0 | 12 | 0 | 0 | 17 | 0 | 0 | 0 | 0 | 0 |  |  | 
2 | CN(O)C(=O)CCCC(=O)NCCCCN(CCCNC(=O)CCCC(=O)N(C)O)C(=O)CCCC(=O)N(C)O | 16 | 0 | 12 |  |  | 0 | 10 | 18 | 0 | 0 |  | 0 | 10 | 12 | 0 | 0 | 0 | 0 | 0
3 | O=C(N[C@H]1COC(=O)[C@@H](NC(=O)c2cccc(O)c2O)COC(=O)[C@@H](NC(=O)c2cccc(O)c2O)COC1=O)c1cccc(O)c1O [ENTEROBACTIN] |  | 0 |  | 22 | 0 | 0 |  |  | 28 | 0 | 28 | 40 | 0 |  | 0 | 0 |  |  | 
4 | CN(O)C(=O)CCC(=O)N(CCCCNC(=O)c1cccc(O)c1O)CCCNC(=O)c1cccc(O)c1O [SPERMEXATOL] | 0 | 0 | 36 |  |  | 0 | 12 | 21 | 0 | 0 |  | 0 | 0 | 28 | 0 | 0 | 0 | 0 | 0
5 | CC1OC(c2cccc(O)c2O)=NC1C(=O)NCCCN(CCCNC(=O)c1cccc(O)c1O)C(=O)C1N=C(c2cccc(O)c2O)OC1C (centres undefined) [VIBRIOBACTIN] | 0 | 0 |  | 32 | 32 | 0 | 0 | 0 | 0 | 0 | 32 | 0 | 0 | 0 | 0 | 0 |  |  | 
